Reference: ChEMBL document CHEMBL3045866, “A novel family of insect-selective peptide neurotoxins targeting insect large-conductance calcium-activated K+ channels isolated from the venom of the theraphosid spider Eucratoscelus constrictus” (Mol Pharmacol, 2011)
Activity calls are given as the source filed them. The calls are words filed in the database; no cut-off is given here. Bridge positions count the residues as written; N and C are the ends. Peptide text beside a SMILES is read from it.

Tests used:
[1] = target: Voltage-dependent calcium channel alpha-1 subunit (Blattella germanica) (UniProt O18323); assay: Inhibition of mid-low voltage activated Cav channel in Periplaneta americana (American cockroach) DUM neurons assessed as effect on voltage-dependent activation at 330 nM measured at holding potential -90 mV depolarized to +70 mV with 10 mV increments after 10 min by whole cell patch clamp assay
Outline: (§1)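 Ba2+ currents through M-LVA and HVA Cav channels recorded by whole-cell clamp in cockroach DUM neurons at 20–23°C. Toxin applied for 10 min via a perfusion needle. Peak IBa measured relative to control. For activation, steps from Vh -90 mV to +70 mV in 10-mV increments at 0.1 Hz. P-P/4 leak subtraction; n = 3.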

[2] = target: Voltage-dependent calcium channel alpha-1 subunit (Blattella germanica) (UniProt O18323); assay: Inhibition of high voltage activated Cav channel in Periplaneta americana (American cockroach) DUM neurons assessed as effect on voltage-dependent activation at 330 nM measured at holding potential -90 mV depolarized to +70 mV with 10 mV increments after 10 min by whole cell patch clamp assay; outline: as §1
[3] = target: Voltage-dependent calcium channel alpha-1 subunit (Blattella germanica) (UniProt O18323); assay: Inhibition of mid-low voltage activated Cav channel in Periplaneta americana (American cockroach) DUM neurons assessed as reduction in barium current at 330 nM measured at holding potential -90 mV depolarized to -20 mV after 10 min by whole cell patch clamp assay relative to control; outline: as §1
[4] = target: Voltage-gated sodium channel Nav1 alpha subunit (Periplaneta americana) (UniProt D0E0C1); assay: Inhibition of Nav channel in Periplaneta americana (American cockroach) DUM neurons assessed as effect on voltage-dependent activation at 330 nM measured at holding potential -90 mV depolarised to +70 mV with 10 mV increments for 10 min by whole cell patch clamp assay
Outline: (§2)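 Whole-cell voltage clamp of TTX-sensitive Na+ current in DUM neurons isolated from adult cockroaches and kept no longer than 24 h at 30°C. Bath (mM): NaCl 80, CsCl 5, CaCl2 1.8, TEA-Cl 50, 4-AP 5, HEPES 10, NiCl2 0.1, CdCl2 1, pH 7.4. Vh -90 mV; test pulse to -10 mV, or steps to +70 mV in 10-mV increments at 0.1 Hz. P-P/4 leak subtraction; 20–23°C.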

[5] = target: Voltage-dependent calcium channel alpha-1 subunit (Blattella germanica) (UniProt O18323); assay: Inhibition of high voltage activated Cav channel in Periplaneta americana (American cockroach) DUM neurons assessed as reduction in barium current at 330 nM measured at holding potential -90 mV depolarized to +30 mV after 10 min by whole cell patch clamp assay relative to control; outline: as §1
[6] = target: Voltage-gated sodium channel Nav1 alpha subunit (Periplaneta americana) (UniProt D0E0C1); assay: Inhibition of Nav channel in Periplaneta americana (American cockroach) DUM neurons assessed as remaining activity at 330 nM measured at holding potential -90 mV depolarized to -10 mV after 10 min by whole cell patch clamp assay relative to control; outline: as §2
Mus musculus [7] = assay: Neurotoxicity against Mus musculus C57BL/6 (mouse) assessed as effect on behaviour at 500 pmol, icv; type: toxicity, organism-based; details: in vivo, icv_or_intrathecal
Outline: (§3)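 Female C57BL/6 mice (~20 g) lightly anesthetized with diethylether. 5 µl of sample in BSA solution injected into the left cerebral ventricle. Posture, behavior and neurotoxic signs observed; n = 2.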

Mus musculus [8] = assay: Neurotoxicity against Mus musculus C57BL/6 (mouse) assessed as effect on posture at 500 pmol, icv; type: toxicity, organism-based; details: in vivo, icv_or_intrathecal; outline: as §3
Gryllus bimaculatus [9] = assay: Neurotoxicity against third-instar nymph stage of Gryllus bimaculatus (cricket) assessed as mortality at 1.1 nmol/g measured at 15 min; type: functional, organism-based
Gryllus bimaculatus [10] = assay: Neurotoxicity against third-instar nymph stage of Gryllus bimaculatus (cricket) assessed as paralysis at 1.1 nmol/g measured within 5 min; type: functional, organism-based
[11] = target: Voltage-dependent calcium channel alpha-1 subunit (Blattella germanica) (UniProt O18323); assay: (§4) Inhibition of voltage-gated calcium channel Cav-mediated late-sustained current in Periplaneta americana (American cockroach) DUM neurons assessed as effect on voltage-dependent activation at 25 nM measured at holding potential -80 mV in 10 mV increments depolarized to +40 mV after 10 min by whole cell patch clamp assay in presence of CdCl2
[12] = target: Voltage-dependent calcium channel alpha-1 subunit (Blattella germanica) (UniProt O18323); assay: as §4, with “fast-transient” for “late-sustained”
Outline: (§5)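 BK(Ca) current in DUM neurons with 5 mM 4-AP in the bath. Toxin perfused for 10 min or to equilibrium; then 1 mM CdCl2 plus 30 nM ChTx added, and the residual current subtracted. 100-ms steps from Vh -80 mV to +30 mV, or to +40 mV in 10-mV increments for I–V. Peak (fast-transient) and 100-ms (late) amplitudes measured. IC50 from logistic fit; n = 3–6.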

[13] = target: Voltage-dependent calcium channel alpha-1 subunit (Blattella germanica) (UniProt O18323); assay: Inhibition of voltage-gated calcium channel Cav-mediated late-sustained current in Periplaneta americana (American cockroach) DUM neurons assessed as measured at holding potential -80 mV depolarized to +40 mV after 10 min by whole cell patch clamp assay in presence of CdCl2; outline: as §5
[14] = target: Voltage-dependent calcium channel alpha-1 subunit (Blattella germanica) (UniProt O18323); assay: Inhibition of voltage-gated calcium channel Cav-mediated fast-transient current in Periplaneta americana (American cockroach) DUM neurons assessed as measured at holding potential -80 mV depolarized to +40 mV after 10 min by whole cell patch clamp assay in presence of CdCl2; outline: as §5
[15] = Reversible inhibition of Potassium channel Kv in Periplaneta americana (American cockroach) DUM neurons at 330 nM measured at holding potential -90 mV depolarized to +30 mV after 10 min by whole cell patch clamp assay relative to control
[16] = Inhibition of transient A type potassium channel IK(A) in Periplaneta americana (American cockroach) DUM neurons at 330 nM measured at holding potential -90 mV depolarized to +30 mV after 10 min by whole cell patch clamp assay in presence of CdCl2 and ChTx
[17] = Inhibition of delayed rectifier potassium channel IK(DR) in Periplaneta americana (American cockroach) DUM neurons at 330 nM measured at holding potential -90 mV depolarized to +30 mV after 10 min by whole cell voltage clamp assay in presence of CdCl2 and ChTx relative to control
[18] = Inhibition of transient A type potassium channel IK(A) in Periplaneta americana (American cockroach) DUM neurons assessed as effect on voltage-dependent activation at 330 nM measured at holding potential -90 mV depolarized to +40 mV with 100 ms increments after 10 min by whole cell patch clamp …
[19] = Inhibition of delayed rectifier potassium channel IK(DR) in Periplaneta americana (American cockroach) DUM neurons assessed as effect on voltage-dependent activation at 330 nM measured at holding potential -90 mV depolarized to +40 mV with 100 ms increments after 10 min by whole cell voltage clamp …
Mus musculus [20] = assay: Neurotoxicity against Mus musculus C57BL/6 (mouse) assessed as tonic paralysis at 500 pmol, icv measured after 4 hr; type: toxicity, organism-based; details: in vivo, icv_or_intrathecal
Mus musculus [21] = assay: Neurotoxicity against Mus musculus C57BL/6 (mouse) assessed as cyanosis at 500 pmol, icv measured after 4 hr; type: toxicity, organism-based; details: in vivo, icv_or_intrathecal
Mus musculus [22] = assay: Neurotoxicity against Mus musculus C57BL/6 (mouse) assessed as cyanosis at 500 pmol, icv; type: toxicity, organism-based; details: in vivo, icv_or_intrathecal; outline: as §3
Mus musculus [23] = assay: Neurotoxicity against Mus musculus C57BL/6 (mouse) assessed as respiratory paralysis at 500 pmol, icv; type: toxicity, organism-based; details: in vivo, icv_or_intrathecal; outline: as §3
Mus musculus [24] = assay: Neurotoxicity against Mus musculus C57BL/6 (mouse) assessed as tail erection at 500 pmol, icv; type: toxicity, organism-based; details: in vivo, icv_or_intrathecal; outline: as §3
Mus musculus [25] = assay: Neurotoxicity against Mus musculus C57BL/6 (mouse) assessed as extension of toes at 500 pmol, icv; type: toxicity, organism-based; details: in vivo, icv_or_intrathecal; outline: as §3
Mus musculus [26] = assay: Neurotoxicity against Mus musculus C57BL/6 (mouse) assessed as extension of leg at 500 pmol, icv; type: toxicity, organism-based; details: in vivo, icv_or_intrathecal; outline: as §3
Mus musculus [27] = assay: Neurotoxicity against Mus musculus C57BL/6 (mouse) assessed as ataxia at 500 pmol, icv; type: toxicity, organism-based; details: in vivo, icv_or_intrathecal; outline: as §3
Mus musculus [28] = assay: Neurotoxicity against Mus musculus C57BL/6 (mouse) assessed as tonic paralysis at 500 pmol, icv; type: toxicity, organism-based; details: in vivo, icv_or_intrathecal; outline: as §3
Mus musculus [29] = assay: Neurotoxicity against Mus musculus C57BL/6 (mouse) assessed as convulsion at 500 pmol, icv; type: toxicity, organism-based; details: in vivo, icv_or_intrathecal; outline: as §3

Sequence of Voltage-dependent calcium channel alpha-1 subunit (Blattella germanica) (O18323 as listed by the source): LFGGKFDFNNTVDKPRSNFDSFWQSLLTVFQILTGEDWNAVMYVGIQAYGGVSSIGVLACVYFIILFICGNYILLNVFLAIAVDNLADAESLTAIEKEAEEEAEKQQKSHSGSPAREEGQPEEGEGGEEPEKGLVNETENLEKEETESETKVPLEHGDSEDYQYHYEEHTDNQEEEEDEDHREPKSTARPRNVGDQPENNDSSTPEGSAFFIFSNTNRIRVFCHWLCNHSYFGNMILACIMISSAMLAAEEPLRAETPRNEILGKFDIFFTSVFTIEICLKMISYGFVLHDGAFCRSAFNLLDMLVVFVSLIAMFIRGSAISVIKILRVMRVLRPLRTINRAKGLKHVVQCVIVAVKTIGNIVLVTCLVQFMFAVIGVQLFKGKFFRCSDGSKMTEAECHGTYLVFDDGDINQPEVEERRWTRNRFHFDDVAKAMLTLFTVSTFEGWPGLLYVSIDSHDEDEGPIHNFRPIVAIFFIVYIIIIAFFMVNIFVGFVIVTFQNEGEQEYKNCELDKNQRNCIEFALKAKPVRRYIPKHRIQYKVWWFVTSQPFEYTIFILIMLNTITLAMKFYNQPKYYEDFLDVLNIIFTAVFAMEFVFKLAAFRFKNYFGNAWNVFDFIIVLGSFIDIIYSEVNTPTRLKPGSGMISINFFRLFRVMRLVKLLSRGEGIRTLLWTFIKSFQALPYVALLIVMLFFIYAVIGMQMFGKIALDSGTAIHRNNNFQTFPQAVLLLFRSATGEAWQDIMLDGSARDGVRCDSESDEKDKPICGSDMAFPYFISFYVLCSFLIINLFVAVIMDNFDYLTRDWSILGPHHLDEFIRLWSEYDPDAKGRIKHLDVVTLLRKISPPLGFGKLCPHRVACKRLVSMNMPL
Sequence of Voltage-gated sodium channel Nav1 alpha subunit (Periplaneta americana) (D0E0C1 as listed by the source): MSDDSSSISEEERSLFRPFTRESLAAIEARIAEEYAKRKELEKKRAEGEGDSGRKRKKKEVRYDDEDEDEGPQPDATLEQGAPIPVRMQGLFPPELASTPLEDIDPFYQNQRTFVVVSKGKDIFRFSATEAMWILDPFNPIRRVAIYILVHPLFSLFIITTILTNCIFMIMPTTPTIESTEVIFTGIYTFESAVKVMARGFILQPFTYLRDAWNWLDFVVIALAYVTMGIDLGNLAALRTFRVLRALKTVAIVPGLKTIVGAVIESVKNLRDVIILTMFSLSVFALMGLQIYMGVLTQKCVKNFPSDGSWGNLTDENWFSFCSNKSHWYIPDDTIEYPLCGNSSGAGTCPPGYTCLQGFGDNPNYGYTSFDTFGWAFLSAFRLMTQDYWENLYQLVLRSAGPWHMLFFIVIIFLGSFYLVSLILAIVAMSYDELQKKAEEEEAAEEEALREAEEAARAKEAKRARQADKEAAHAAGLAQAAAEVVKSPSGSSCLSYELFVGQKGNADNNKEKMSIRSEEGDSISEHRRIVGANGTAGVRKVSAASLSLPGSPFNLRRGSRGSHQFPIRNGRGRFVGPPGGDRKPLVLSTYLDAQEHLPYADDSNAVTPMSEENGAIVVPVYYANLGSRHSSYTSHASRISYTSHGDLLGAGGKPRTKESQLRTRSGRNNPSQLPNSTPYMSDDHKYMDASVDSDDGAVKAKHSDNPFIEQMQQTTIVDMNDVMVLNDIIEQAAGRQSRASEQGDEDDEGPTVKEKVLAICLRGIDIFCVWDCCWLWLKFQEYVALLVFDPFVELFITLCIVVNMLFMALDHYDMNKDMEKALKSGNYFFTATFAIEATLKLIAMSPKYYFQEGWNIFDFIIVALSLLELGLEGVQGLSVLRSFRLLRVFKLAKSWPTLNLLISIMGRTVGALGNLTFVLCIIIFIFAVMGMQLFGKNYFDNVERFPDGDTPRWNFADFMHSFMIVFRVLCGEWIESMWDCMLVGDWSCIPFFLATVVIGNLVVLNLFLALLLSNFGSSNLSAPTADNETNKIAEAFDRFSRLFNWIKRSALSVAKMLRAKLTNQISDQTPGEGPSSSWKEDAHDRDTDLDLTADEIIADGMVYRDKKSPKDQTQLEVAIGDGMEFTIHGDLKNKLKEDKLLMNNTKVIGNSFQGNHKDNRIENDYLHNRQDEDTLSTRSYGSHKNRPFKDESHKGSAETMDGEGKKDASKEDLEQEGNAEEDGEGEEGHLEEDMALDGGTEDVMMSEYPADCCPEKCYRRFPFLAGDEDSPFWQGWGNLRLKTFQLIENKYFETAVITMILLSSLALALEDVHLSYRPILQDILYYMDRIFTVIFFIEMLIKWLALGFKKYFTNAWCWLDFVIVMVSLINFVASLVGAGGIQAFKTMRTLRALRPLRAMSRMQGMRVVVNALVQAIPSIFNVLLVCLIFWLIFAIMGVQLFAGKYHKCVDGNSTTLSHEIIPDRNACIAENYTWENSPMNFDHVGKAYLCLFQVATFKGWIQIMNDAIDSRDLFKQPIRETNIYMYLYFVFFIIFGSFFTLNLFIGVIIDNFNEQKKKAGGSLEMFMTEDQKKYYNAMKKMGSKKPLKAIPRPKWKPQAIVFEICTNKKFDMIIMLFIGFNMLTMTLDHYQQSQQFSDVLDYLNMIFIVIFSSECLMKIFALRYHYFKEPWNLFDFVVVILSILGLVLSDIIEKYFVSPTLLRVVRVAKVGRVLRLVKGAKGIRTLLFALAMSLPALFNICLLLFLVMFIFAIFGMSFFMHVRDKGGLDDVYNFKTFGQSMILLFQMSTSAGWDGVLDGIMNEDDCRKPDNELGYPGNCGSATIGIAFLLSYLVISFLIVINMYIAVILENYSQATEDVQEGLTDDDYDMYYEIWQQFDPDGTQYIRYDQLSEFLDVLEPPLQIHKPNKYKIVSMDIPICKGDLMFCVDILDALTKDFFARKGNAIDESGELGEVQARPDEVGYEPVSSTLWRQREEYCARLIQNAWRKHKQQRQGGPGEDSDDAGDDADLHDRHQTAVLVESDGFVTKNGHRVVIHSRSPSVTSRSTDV

SMILES | inhibition [1] | inhibition [2] | inhibition [4] | Activity (Gryllus bimaculatus [9]) | Activity (Gryllus bimaculatus [10]) | inhibition [11] | inhibition [12] | inhibition [13] | inhibition [14] | inhibition [15] | inhibition [16] | inhibition [17] | inhibition [18] | inhibition [19] | also measured
CSCC[C@@H]1NC(=O)[C@H](CC(=O)O)NC(=O)[C@H](CCC(=O)O)NC(=O)[C@@H]2CSSC[C@H](NC(=O)[C@@H](N)Cc3ccc(O)cc3)C(=O)N[C@@H](CCC(N)=O)C(=O)N[C@@H](CCCCN)C(=O)N[C@@H](Cc3ccccc3)C(=O)N[C@@H](CC(C)C)C(=O)N[C@@H](Cc3c[nH]c4ccccc34)C(=O)N[C@@H]([C@@H](C)O)C(=O)N[C@H]3CSSC[C@H](NC(=O)[C@H](C(C)C)NC1=O)C(=O)N[C@@H](CCC(=O)O)C(=O)N[C@@H](CC(C)C)C(=O)N[C@@H](Cc1c[nH]c4ccccc14)C(=O)N[C@H](C(=O)N[C@@H](CCCCN)C(=O)N[C@@H](Cc1ccc(O)cc1)C(=O)N[C@@H](CCCCN)C(=O)N[C@@H](CCC(=O)O)C(=O)O)CSSC[C@H](NC(=O)[C@H](CCCCN)NC(=O)[C@H](CCCNC(=N)N)NC(=O)[C@H](CCC(=O)O)NC(=O)[C@H]([C@@H](C)O)NC(=O)[C@H](CC(=O)O)NC3=O)C(=O)N2 (H-YCQKFLWTCDTERKCCEDMVCELWCKYKE-OH; disulfide 2-16, 9-21, 15-25) | inactive | inactive | inactive | Active | Active | inactive | inactive | Dose-dependent effect | Dose-dependent effect | Active | inactive | inactive | inactive | inactive | inhibition [3]: 10%; inhibition [5]: 7%; Activity [6]: 92%; Activity (Mus musculus [7]): Non-toxic; Activity (Mus musculus [8]): Non-toxic
CSCC[C@@H]1NC(=O)[C@H](CCCCN)NC(=O)[C@H](Cc2ccccc2)NC(=O)[C@H](CCC(N)=O)NC(=O)[C@@H](NC(=O)[C@@H](N)Cc2ccc(O)cc2)CSSC[C@@H]2NC(=O)[C@@H]3CSSC[C@@H](C(=O)N[C@@H](CCCCN)C(=O)N[C@@H](CC(C)C)C(=O)N[C@@H](CC(N)=O)C(=O)N[C@@H](CC(C)C)C(=O)O)NC(=O)[C@H](Cc4c[nH]c5ccccc45)NC(=O)[C@H](CC(C)C)NC(=O)[C@H](CCCNC(=N)N)NC(=O)[C@H](CSSC[C@H](NC(=O)[C@H]([C@@H](C)O)NC(=O)[C@H](Cc4c[nH]c5ccccc45)NC1=O)C(=O)N[C@@H](CC(=O)O)C(=O)N[C@@H](CO)C(=O)N[C@@H](CCC(=O)O)C(=O)N[C@@H](CCCNC(=N)N)C(=O)N[C@@H](CCCCN)C(=O)N3)NC(=O)[C@H](C(C)C)NC(=O)[C@H](CCSC)NC(=O)[C@H](CC(=O)O)NC(=O)[C@H](CCC(=O)O)NC2=O | inactive | inactive | inactive | Active | Active | inactive | inactive | Dose-dependent effect | Dose-dependent effect | Active | inactive | inactive | inactive | inactive | Activity (Mus musculus [20]): Non-toxic; Activity (Mus musculus [21]): Non-toxic; Activity (Mus musculus [22]): Toxic; Activity (Mus musculus [23]): Toxic; Activity (Mus musculus [24]): Toxic; Activity (Mus musculus [25]): Toxic; Activity (Mus musculus [26]): Toxic; Activity (Mus musculus [27]): Toxic; Activity (Mus musculus [28]): Toxic; Activity (Mus musculus [29]): Toxic
